Experimental data as given in ChEMBL document CHEMBL3593234, “Lanostane Triterpenes from the Tibetan Medicinal Mushroom Ganoderma leucocontextum and Their Inhibitory Effects on HMG-CoA Reductase and α-Glucosidase” (J Nat Prod, 2015).

What was measured:
[1] = target: T1, 3-hydroxy-3-methylglutaryl-coenzyme A reductase (Sus scrofa, UniProt Q1W675); test: Inhibition of pig liver microsomes HMG-CoA reductase incubated for 5 mins in using HMG-CoA and NADPH by colorimetric method
T1 sequence (Q1W675 whole entry): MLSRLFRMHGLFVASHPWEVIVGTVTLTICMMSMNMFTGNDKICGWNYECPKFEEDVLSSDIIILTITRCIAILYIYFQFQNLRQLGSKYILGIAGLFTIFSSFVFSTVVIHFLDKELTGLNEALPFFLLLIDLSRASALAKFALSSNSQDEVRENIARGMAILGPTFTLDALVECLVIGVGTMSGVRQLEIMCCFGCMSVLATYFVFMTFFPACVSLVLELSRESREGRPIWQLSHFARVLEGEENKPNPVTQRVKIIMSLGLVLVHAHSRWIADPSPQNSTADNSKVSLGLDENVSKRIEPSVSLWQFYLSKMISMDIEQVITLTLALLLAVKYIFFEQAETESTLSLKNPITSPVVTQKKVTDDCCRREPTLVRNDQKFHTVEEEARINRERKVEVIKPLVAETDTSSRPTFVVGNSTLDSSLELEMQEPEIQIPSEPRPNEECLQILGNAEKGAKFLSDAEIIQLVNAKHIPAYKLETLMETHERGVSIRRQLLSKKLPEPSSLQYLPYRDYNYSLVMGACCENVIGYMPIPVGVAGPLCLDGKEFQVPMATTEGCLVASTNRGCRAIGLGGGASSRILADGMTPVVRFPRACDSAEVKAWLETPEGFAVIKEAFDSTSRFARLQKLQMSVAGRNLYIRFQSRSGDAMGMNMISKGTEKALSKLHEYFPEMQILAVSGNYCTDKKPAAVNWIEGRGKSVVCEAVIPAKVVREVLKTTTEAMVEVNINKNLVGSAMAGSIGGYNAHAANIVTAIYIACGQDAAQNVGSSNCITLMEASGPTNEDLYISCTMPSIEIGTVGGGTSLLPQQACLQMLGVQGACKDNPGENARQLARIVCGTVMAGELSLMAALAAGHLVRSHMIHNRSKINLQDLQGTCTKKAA
Summary of the method: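 Pig liver microsomal HMG-CoA reductase at about 4 U/mL final, with compound at 2.5–80 μM final and 200 μM HMG-CoA. Buffer was 0.1 mol/L potassium phosphate pH 7.0 with EDTA, dithiothreitol and BSA. After 5 min at 37 °C, 100 μM NADPH was added for 15 min at 37 °C. Absorbance was read at 340 nm, with percent inhibition from blank-corrected OD.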

PC-3 = test: Cytotoxicity against human PC3 cells by MTT method; type: functional, cell-based
[2] = Inhibition of Baker's yeast alpha-glucosidase; parameters: species or system Saccharomyces cerevisiae
Summary of the method: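 Baker's yeast α-glucosidase assay read by absorbance at 405 nm. Control wells got phosphate buffer instead of compound, and blanks got buffer instead of enzyme. Percent inhibition was calculated from blank-corrected OD of test versus control wells.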

K562 = test: Cytotoxicity against human K562 cells by MTT method; type: functional, cell-based

| Compound | IC50 [1] [µM] | IC50 (PC-3; Homo sapiens, PC-3) [µM] | IC50 [2] [µM] | IC50 (K562; Homo sapiens, K562) [µM] | IC50 (PC-3; pc-3) [µM] | IC50 (K562; k562) [µM] |
| --- | --- | --- | --- | --- | --- | --- |
| C[C@H](CCC=C(CO)CO)[C@H]1CC[C@@]2(C)C3=C(C(=O)C[C@]12C)[C@@]1(C)CCC(=O)C(C)(C)[C@@H]1CC3=O | 32.9 | 24.2 | > 50 | 115 | – | – |
| C[C@H]1O[C@H](O[C@H]2[C@H](O)[C@@H](O)[C@@H](O[C@H]3[C@H](O)[C@@H](O)C(O)O[C@@H]3CO)O[C@@H]2CO)[C@H](O)[C@@H](O)[C@@H]1N[C@H]1C=C(CO)[C@@H](O)[C@H](O)[C@H]1O (stereo partly specified) [ACARBOSE] | – | – | 273 | – | – | – |
| C[C@H](CCC=C(CO)CO)[C@H]1C[C@@H](O)[C@@]2(C)C3=CC[C@H]4C(C)(C)C(=O)CC[C@]4(C)C3=CC[C@]12C | > 100 | 103 | > 50 | 76.6 | – | – |
| C/C(=C\CC[C@@H](C)[C@H]1CC(=O)[C@@]2(C)C3=C(C(=O)[C@H](O)[C@]12C)[C@@]1(C)CCC(=O)[C@@](C)(CO)[C@@H]1C[C@@H]3O)C(=O)O | > 100 | > 200 | 12.7 | > 200 | – | – |
| C[C@H](CCC=C(CO)CO)[C@H]1CC[C@@]2(C)C3=CC[C@H]4C(C)(C)C(=O)CC[C@]4(C)C3=CC[C@]12C [GANODERIOL F] | > 100 | 79.5 | > 50 | 54.9 | – | – |
| C/C(=C\CC[C@@H](C)[C@H]1CC[C@@]2(C)C3=CC[C@H]4C(C)(C)[C@@H](O)CC[C@]4(C)C3=CC[C@]12C)C(=O)O [GANODERIC ACID Y] | 8.6 | 180 | > 50 | 17.5 | – | – |
| C/C(=C\CC[C@@H](C)[C@H]1CC[C@@]2(C)C3=C(C(=O)C[C@]12C)[C@@]1(C)CCC(=O)[C@@](C)(CO)[C@@H]1C[C@@H]3O)C(=O)O | 17.1 | > 200 | > 50 | 17.8 | – | – |
| C[C@H](CCC=C(CO)CO)[C@H]1CC[C@@]2(C)C3=C(CC[C@]12C)[C@@]1(C)CCC(=O)C(C)(C)[C@@H]1CC3=O | 12.6 | > 200 | > 50 | 41.6 | – | – |
| C[C@H](CCC=C(CO)CO)[C@H]1CC[C@@]2(C)C3=C(C(=O)C[C@]12C)[C@@]1(C)CCC(=O)C(C)(C)[C@@H]1C[C@@H]3O | > 100 | 132 | > 50 | 11.4 | – | – |
| CC(=O)O[C@H]1C(=O)C2=C([C@@H](O)C[C@H]3[C@](C)(COC(=O)C[C@@](C)(O)CC(=O)O)C(=O)CC[C@]23C)[C@]2(C)C(=O)C[C@H]([C@H](C)CC/C=C(\C)C(=O)O)[C@@]12C | 26.4 | 110 | > 50 | 12.3 | – | – |
| C[C@H](CC[C@H](O)[C@](C)(O)CO)[C@H]1CC[C@@]2(C)C3=CC[C@H]4C(C)(C)C(=O)CC[C@]4(C)C3=CC[C@]12C [GANODERMANONTRIOL] | 16.8 | 106 | > 50 | 80.9 | – | – |
| C/C(=C/CC[C@@H](C)[C@H]1CC[C@@]2(C)C3=C(C(O)C[C@]12C)[C@@]1(C)CCC(=O)C(C)(C)[C@@H]1CC3=O)C(=O)O (stereo partly specified) | > 100 | > 200 | > 50 | > 200 | – | – |
| C/C(=C\CC[C@@H](C)[C@H]1CC(=O)[C@@]2(C)C3=C(C(=O)C[C@]12C)[C@@]1(C)CCC(=O)[C@@](C)(COC(=O)C[C@@](C)(O)CC(=O)O)[C@@H]1CC3=O)C(=O)O | 13.3 | > 200 | > 50 | 14.4 | – | – |
| CC(=O)O[C@H]1C(=O)C2=C(C(=O)C[C@H]3[C@](C)(CO)C(=O)CC[C@]23C)[C@]2(C)C(=O)C[C@H]([C@H](C)CC/C=C(\C)C(=O)O)[C@@]12C | 20.5 | > 200 | > 50 | 18.2 | – | – |
| COc1cccc2c1C(=O)c1c(O)c3c(c(O)c1C2=O)C[C@@](O)(C(=O)CO)C[C@@H]3O[C@H]1C[C@H](N)[C@H](O)[C@H](C)O1 [DOXORUBICIN] | – | 2 | – | – | – | – |
| C/C(=C\CC[C@@H](C)[C@H]1CC(=O)[C@@]2(C)C3=C(C(=O)[C@H](O)[C@]12C)[C@@]1(C)CCC(=O)[C@@](C)(COC(=O)C[C@@](C)(O)CC(=O)O)[C@@H]1CC3=O)C(=O)O | 10.7 | > 200 | > 50 | 22.6 | – | – |
| CC(=O)O[C@H]1C(=O)[C@@]2(C)[C@H]([C@H](OC(=O)c3ccccc3)[C@]3(O)C[C@H](OC(=O)[C@H](O)[C@@H](NC(=O)c4ccccc4)c4ccccc4)C(C)=C1C3(C)C)[C@]1(OC(C)=O)CO[C@@H]1C[C@@H]2O [PACLITAXEL] | – | – | – | 0.9 | – | – |
| C/C(=C\CC[C@@H](C)[C@H]1CC[C@@]2(C)C3=C(CC[C@]12C)[C@@]1(C)CCC(=O)C(C)(C)[C@@H]1CC3=O)CO [GANODERONE A] | > 100 | 28.5 | 13.7 | 27.7 | – | – |
| C/C(=C/CC[C@@H](C)[C@H]1CC[C@@]2(C)C3=C(CC[C@]12C)[C@@]1(C)CCC(=O)C(C)(C)[C@@H]1CC3=O)C(=O)O (stereo in doubt; 21) [GANODERIC ACID DM] | 56.1 | – | – | – | 149 | 55.4 |
| C/C(=C/CC[C@@H](C)[C@H]1CC[C@@]2(C)C3=C(CC[C@]12C)[C@@]1(C)CCC(=O)C(C)(C)[C@@H]1CC3=O)C(=O)O (stereo in doubt; 18) [GANODERIC ACID DM] | 9.5 | 81.6 | > 50 | – | – | 18.8 |
| C[C@H](CCC=C(CO)CO)[C@H]1C[C@@H](O)[C@@]2(C)C3=C(C(=O)C[C@]12C)[C@@]1(C)CCC(=O)C(C)(C)[C@@H]1CC3 | > 100 | > 200 | > 50 | > 200 | – | – |
| CC(C)c1c(C(=O)Nc2ccccc2)c(-c2ccccc2)c(-c2ccc(F)cc2)n1CC[C@@H](O)C[C@@H](O)CC(=O)O [ATORVASTATIN] | 32.1 | – | – | – | – | – |
| CC(=O)O[C@H]1C(=O)C2=C([C@@H](O)C[C@H]3[C@](C)(CO)C(=O)CC[C@]23C)[C@]2(C)CC[C@H]([C@H](C)CC/C=C(\C)C(=O)O)[C@@]12C | 26.6 | > 200 | > 50 | > 200 | – | – |
| C/C(=C\CC[C@@H](C)[C@H]1CC[C@@]2(C)C3=C(C(=O)[C@H](O)[C@]12C)[C@@]1(C)CCC(=O)[C@@](C)(CO)[C@@H]1C[C@@H]3O)C(=O)O | 66.9 | > 200 | > 50 | 19.7 | – | – |
| C/C(=C/CC[C@@H](C)[C@H]1CC[C@@]2(C)C3=CC[C@H]4C(C)(C)C(=O)CC[C@]4(C)C3=CC[C@]12C)C(=O)O [GANODERIC ACID S] | 12.5 | 75.2 | > 50 | 65.2 | – | – |
| CC(=O)O[C@H]1C(=O)C2=C([C@@H](O)C[C@H]3[C@](C)(CO)C(=O)CC[C@]23C)[C@]2(C)C(=O)C[C@H]([C@H](C)CC/C=C(\C)C(=O)O)[C@@]12C | 97.5 | 88.3 | > 50 | 147 | – | – |
